Data as given in ChEMBL document CHEMBL4219184, “Design, synthesis, and biological evaluation of new B-RafV600E kinase inhibitors” (Bioorg Med Chem, 2018).
Blank lines part the entries; values can stand above or below the compound they belong to. Activity calls are given as the source filed them. The calls are words filed in the database; no cut-off is given here.

Experiments:
[1] = Antiproliferative activity against wild type BRAF expressing human WM1361 cells after 48 hrs by MTT assay; format: functional; settings: WM1361, 48 h
Outline: (§1)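 MTT assay. Cells seeded at 10^4 per well in 96-well plates and left 24 h. Compounds then added at 0.01, 0.1, 1, 10 and 100 µM for 48 h. IC50 values calculated from the viability data.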

HCT-116 = test: Antiproliferative activity against wild type BRAF expressing human HCT116 cells after 48 hrs by MTT assay; format: functional, cell-based; settings: HCT-116, 48 h; outline: as §1
HT-29 = test: Antiproliferative activity against human HT-29 cells harboring BRAF V600E mutant after 48 hrs by MTT assay; format: functional, cell-based; settings: HT-29, 48 h; outline: as §1
A-375 [2] = test: Antiproliferative activity against human A375 cells harboring BRAF V600E mutant after 48 hrs by MTT assay; format: functional, cell-based; settings: A-375, 48 h; outline: as §1
[3] = biological target: Serine/threonine-protein kinase B-raf (Mus musculus, UniProt P28028, V600E); test: Inhibition of mouse full length GST-tagged BRAF V600E mutant using recombinant human full length N-terminal His-tagged MEK1 as substrate preincubated for 1 hr followed by substrate addition measured after 25 mins by Nu-page gel-based phosphor screen analysis
A-375 [4] = test: Induction of apoptosis in human A375 cells assessed as viable cells at 2 uM after 24 hrs by Annexin V-FITC/propidium iodide double staining-based flow cytometry (reference value: 96.2%); format: functional; settings: A-375, 24 h, read-out: Activity
[5] = biological target: T1, Serine/threonine-protein kinase B-raf (Homo sapiens, UniProt P15056); test: Induction of wild type BRAF activation in human WM1361 cells assessed as increase in MEK phosphorylation up to 0.15 uM by Western blot analysis; format: cell-based
Outline: (§2)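 Cells in 6-well plates were lysed in RIPA with PMSF on ice for 30 min and cleared at 12,000 g, 4 °C. Protein was measured by BCA, run on SDS-PAGE and moved to PVDF. Blots were blocked in 5% milk/TBST, given primary antibodies (1:500–1:1000) overnight at 4 °C, then HRP secondaries (1:5000–1:10000) for 1 h. Bands were detected by ECL.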

A-375 [6] = test: Induction of apoptosis in human A375 cells assessed as late apoptotic cells at 1 uM after 24 hrs by Annexin V-FITC/propidium iodide double staining-based flow cytometry (reference value: 2.36%); format: functional
A-375 [7] = test: Induction of apoptosis in human A375 cells assessed as early apoptotic cells at 1 uM after 24 hrs by Annexin V-FITC/propidium iodide double staining-based flow cytometry (reference value: 1.19%); format: functional
A-375 [8] = test: Induction of apoptosis in human A375 cells assessed as necrotic cells at 4 uM after 24 hrs by Annexin V-FITC/propidium iodide double staining-based flow cytometry (reference value: 0.227%); format: functional
[9] = tested on: Serine/threonine-protein kinase B-raf (Homo sapiens), P15056 [V600E]; test: Inhibition of BRAF V600E mutant in human A375 cells assessed as reduction in ERK phosphorylation by Western blot analysis; format: cell-based; outline: as §2
[10] = tested on: Serine/threonine-protein kinase B-raf (Homo sapiens), P15056 [V600E]; test: Inhibition of BRAF V600E mutant in human A375 cells assessed as reduction in MEK phosphorylation by Western blot analysis; format: cell-based; outline: as §2
A-375 [11] = test: Induction of apoptosis in human A375 cells assessed as late apoptotic cells at 4 uM after 24 hrs by Annexin V-FITC/propidium iodide double staining-based flow cytometry (reference value: 2.36%); format: functional
A-375 [12] = test: Induction of apoptosis in human A375 cells assessed as early apoptotic cells at 4 uM after 24 hrs by Annexin V-FITC/propidium iodide double staining-based flow cytometry (reference value: 1.19%); format: functional
[13] = biological target: T1, Serine/threonine-protein kinase B-raf; test: Induction of wild type BRAF activation in human WM1361 cells assessed as increase in ERK phosphorylation up to 0.15 uM by Western blot analysis; format: cell-based; outline: as §2
[14] = biological target: T1, Serine/threonine-protein kinase B-raf; test: Inhibition of wild type BRAF in human WM1361 cells assessed as reduction in ERK phosphorylation at 0.5 uM by Western blot analysis; format: cell-based; outline: as §2
A-375 [15] = test: Induction of apoptosis in human A375 cells assessed as necrotic cells at 2 uM after 24 hrs by Annexin V-FITC/propidium iodide double staining-based flow cytometry (reference value: 0.227%); format: functional
A-375 [16] = test: Induction of apoptosis in human A375 cells assessed as viable cells at 1 uM after 24 hrs by Annexin V-FITC/propidium iodide double staining-based flow cytometry (reference value: 96.2%); format: functional; settings: A-375, 24 h, read-out: Activity
[17] = biological target: T1, Serine/threonine-protein kinase B-raf; test: Inhibition of wild type BRAF in human WM1361 cells assessed as reduction in MEK phosphorylation at 0.5 uM by Western blot analysis; format: cell-based; outline: as §2
A-375 [18] = test: Induction of apoptosis in human A375 cells after 24 hrs by Annexin V-FITC/propidium iodide double staining-based flow cytometry; format: functional, cell-based
A-375 [19] = test: Effect on total ERK protein levels in human A375 cells at 0.05 to 5 uM by Western blot analysis; format: ADME, cell-based; settings: a-375, 5 µM; outline: as §2
A-375 [20] = test: Induction of apoptosis in human A375 cells assessed as late apoptotic cells at 2 uM after 24 hrs by Annexin V-FITC/propidium iodide double staining-based flow cytometry (reference value: 2.36%); format: functional
A-375 [21] = test: Effect on total MEK protein levels in human A375 cells at 0.05 to 5 uM by Western blot analysis; format: ADME, cell-based; settings: a-375, 5 µM; outline: as §2
A-375 [22] = test: Induction of apoptosis in human A375 cells assessed as necrotic cells at 1 uM after 24 hrs by Annexin V-FITC/propidium iodide double staining-based flow cytometry (reference value: 0.227%); format: functional
A-375 [23] = test: Induction of apoptosis in human A375 cells assessed as viable cells at 4 uM after 24 hrs by Annexin V-FITC/propidium iodide double staining-based flow cytometry (reference value: 96.2%); format: functional; settings: A-375, 24 h, read-out: Activity
A-375 [24] = test: Induction of apoptosis in human A375 cells assessed as early apoptotic cells at 2 uM after 24 hrs by Annexin V-FITC/propidium iodide double staining-based flow cytometry (reference value: 1.19%); format: functional

T1 sequence (P15056 whole entry): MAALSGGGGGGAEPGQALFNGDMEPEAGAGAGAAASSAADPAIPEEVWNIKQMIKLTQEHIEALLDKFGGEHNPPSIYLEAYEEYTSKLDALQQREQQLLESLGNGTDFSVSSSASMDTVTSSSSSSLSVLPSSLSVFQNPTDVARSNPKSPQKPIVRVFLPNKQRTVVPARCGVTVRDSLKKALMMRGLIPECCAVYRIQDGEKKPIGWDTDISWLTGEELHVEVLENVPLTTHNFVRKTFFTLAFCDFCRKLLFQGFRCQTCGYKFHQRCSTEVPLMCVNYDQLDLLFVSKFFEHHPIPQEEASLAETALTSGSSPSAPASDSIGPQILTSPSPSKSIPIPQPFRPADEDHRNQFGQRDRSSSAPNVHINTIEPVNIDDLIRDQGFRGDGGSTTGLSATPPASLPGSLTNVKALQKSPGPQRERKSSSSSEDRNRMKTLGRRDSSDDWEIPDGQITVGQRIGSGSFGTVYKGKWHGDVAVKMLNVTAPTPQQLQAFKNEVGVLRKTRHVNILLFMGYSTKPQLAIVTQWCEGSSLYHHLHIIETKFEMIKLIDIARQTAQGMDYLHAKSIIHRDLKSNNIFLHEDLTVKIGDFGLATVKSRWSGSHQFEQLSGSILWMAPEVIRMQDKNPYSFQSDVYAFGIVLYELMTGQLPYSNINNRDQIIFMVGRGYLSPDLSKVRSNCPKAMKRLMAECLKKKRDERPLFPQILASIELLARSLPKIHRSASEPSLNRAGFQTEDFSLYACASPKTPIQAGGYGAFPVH
Chain of Serine/threonine-protein kinase B-raf (Mus musculus, UniProt P28028, V600E) (P28028 whole entry, looked up, stated change not applied): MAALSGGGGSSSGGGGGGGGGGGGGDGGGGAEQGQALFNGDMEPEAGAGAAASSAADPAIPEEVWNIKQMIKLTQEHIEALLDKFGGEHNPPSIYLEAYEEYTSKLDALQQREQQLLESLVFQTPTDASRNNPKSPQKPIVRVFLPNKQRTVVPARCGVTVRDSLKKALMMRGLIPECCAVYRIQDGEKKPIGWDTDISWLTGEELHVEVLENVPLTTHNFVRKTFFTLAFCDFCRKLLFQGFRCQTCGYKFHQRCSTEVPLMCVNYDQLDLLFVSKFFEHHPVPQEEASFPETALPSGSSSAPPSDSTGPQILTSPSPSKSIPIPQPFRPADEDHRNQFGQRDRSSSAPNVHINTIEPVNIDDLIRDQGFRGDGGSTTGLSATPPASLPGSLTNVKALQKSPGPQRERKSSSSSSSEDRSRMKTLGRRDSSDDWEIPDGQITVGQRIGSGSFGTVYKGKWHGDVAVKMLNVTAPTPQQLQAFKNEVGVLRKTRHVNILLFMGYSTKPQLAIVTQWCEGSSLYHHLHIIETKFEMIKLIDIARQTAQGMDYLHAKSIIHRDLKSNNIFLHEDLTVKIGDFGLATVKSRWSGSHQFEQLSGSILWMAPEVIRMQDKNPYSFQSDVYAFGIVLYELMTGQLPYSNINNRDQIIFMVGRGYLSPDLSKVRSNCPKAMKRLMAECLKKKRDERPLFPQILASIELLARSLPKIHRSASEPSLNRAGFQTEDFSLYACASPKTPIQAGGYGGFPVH
Chain of Serine/threonine-protein kinase B-raf (Homo sapiens), P15056 [V600E] (P15056 whole entry V600E): as the sequence (P15056 whole entry) above, with V600E counted along it

- IC50 (HCT-116): 32.5 µM
- IC50 (HT-29): 17.9 µM
- IC50 (A-375 [2]): 7.62 µM
- IC50 [3]: 3.04 µM
SMILES: O=C(Nc1cccc(C(=O)Nc2ccc3[nH]ncc3c2)c1)c1ccc(Cl)cc1
- IC50 [1]: 30.8 µM

- IC50 (HCT-116): 22.2 µM
- IC50 (HT-29): 9.65 µM
- IC50 (A-375 [2]): 7.58 µM
- IC50 [3]: 0.46 µM
SMILES: O=C(Nc1ccc2[nH]ncc2c1)c1cccc(NC(=O)c2ccc(Br)cn2)c1
- IC50 [1]: 19.6 µM

- IC50 (HCT-116): 26.2 µM
- IC50 (HT-29): 20.5 µM
- IC50 (A-375 [2]): 9.87 µM
- IC50 [3]: 4.94 µM
SMILES: O=C(Nc1cccc(C(=O)Nc2ccc3[nH]ncc3c2)c1)c1cccc(Cl)c1
- IC50 [1]: 25.5 µM

- IC50 (HCT-116): 24.9 µM
- IC50 (HT-29): 12.2 µM
- IC50 (A-375 [2]): 8.83 µM
- IC50 [3]: 1.05 µM
SMILES: O=C(Nc1ccc2[nH]ncc2c1)c1cccc(NC(=O)c2cccc(Cl)n2)c1
- IC50 [1]: 27.2 µM

- IC50 (HCT-116): 25.1 µM
- IC50 (HT-29): 11.5 µM
- IC50 (A-375 [2]): 7.46 µM
- IC50 [3]: 0.81 µM
SMILES: Cc1cccc(C(=O)Nc2cccc(C(=O)Nc3ccc4[nH]ncc4c3)c2)n1
- IC50 [1]: 21.3 µM

- IC50 (HCT-116): 35.9 µM
- IC50 (HT-29): 17.2 µM
- IC50 (A-375 [2]): 8.29 µM
- IC50 [3]: 4.11 µM
SMILES: O=C(Nc1ccc2[nH]ncc2c1)c1cccc(NC(=O)c2ccccn2)c1
- IC50 [1]: 28.2 µM

- IC50 (HCT-116): 19.7 µM
- IC50 (HT-29): 8.99 µM
- IC50 (A-375 [2]): 4.56 µM
- IC50 [3]: 1.14 µM
SMILES: O=C(Nc1ccc2[nH]ncc2c1)c1cccc(NC(=O)c2cc(Cl)ccn2)c1
- IC50 [1]: 16.2 µM

More lines, now with the values behind:

SMILES: O=C(Nc1cccc(C(=O)Nc2ccc3[nH]ncc3c2)c1)c1ccccc1
- IC50 [1]: 35.1 µM
- IC50 (HCT-116): 30.9 µM
- IC50 (HT-29): 16.1 µM
- IC50 (A-375 [2]): 9.12 µM
- IC50 [3]: 5.22 µM

SMILES: O=C(Nc1cccc(C(=O)Nc2ccc3[nH]ncc3c2)c1)c1ccc(Br)cc1
- IC50 [1]: 24.6 µM
- IC50 (HCT-116): 29.2 µM
- IC50 (HT-29): 14.4 µM
- IC50 (A-375 [2]): 5.74 µM
- IC50 [3]: 2.78 µM

SMILES: O=C(Nc1cccc(C(=O)Nc2ccc3[nH]ncc3c2)c1)c1cccc(F)c1
- IC50 [1]: 38.4 µM
- IC50 (HCT-116): 20.5 µM
- IC50 (HT-29): 19.2 µM
- IC50 (A-375 [2]): 12.2 µM
- IC50 [3]: 8.71 µM

SMILES: O=C(Nc1ccc2[nH]ccc2c1)c1cccc(NC(=O)c2ccccn2)c1
- IC50 [1]: 17.4 µM
- IC50 (HCT-116): 23.8 µM
- IC50 (HT-29): 10.6 µM
- IC50 (A-375 [2]): 5.78 µM
- IC50 [3]: 3.52 µM

SMILES: O=C(Nc1cccc(C(=O)Nc2ccc3[nH]ccc3c2)c1)c1ccc(Cl)cc1
- IC50 [1]: 19.6 µM
- IC50 (HCT-116): 22.3 µM
- IC50 (HT-29): 11.1 µM
- IC50 (A-375 [2]): 6.72 µM
- IC50 [3]: 2.61 µM

SMILES: O=C(Nc1cccc(C(=O)Nc2ccc3[nH]ncc3c2)c1)c1ccc(F)cc1
- IC50 [1]: 29.2 µM
- IC50 (HCT-116): 36.2 µM
- IC50 (HT-29): 12.2 µM
- IC50 (A-375 [2]): 7.15 µM
- IC50 [3]: 1.57 µM

SMILES: O=C(Nc1cccc(C(=O)Nc2ccc3[nH]ccc3c2)c1)c1ccccc1
- IC50 [1]: 24.6 µM
- IC50 (HCT-116): 21.2 µM
- IC50 (HT-29): 10.6 µM
- IC50 (A-375 [2]): 6.49 µM
- IC50 [3]: 2.11 µM

SMILES: CNC(=O)c1cc(Oc2ccc(NC(=O)Nc3ccc(Cl)c(C(F)(F)F)c3)cc2)ccn1 [SORAFENIB]
- IC50 [1]: 16.4 µM
- IC50 (HCT-116): 23.3 µM
- IC50 (HT-29): 8.44 µM
- IC50 (A-375 [2]): 3.36 µM

SMILES: O=C(Nc1ccc2[nH]ccc2c1)c1cccc(NC(=O)c2cccc(Cl)n2)c1
- IC50 [1]: 19.2 µM
- IC50 (HCT-116): 35.5 µM
- IC50 (HT-29): 19.6 µM
- IC50 (A-375 [2]): 8.46 µM
- IC50 [3]: 6.57 µM

SMILES: O=C(Nc1cccc(C(=O)Nc2ccc3[nH]ncc3c2)c1)c1ccc(C(F)(F)F)cc1
- IC50 [1]: 12.8 µM
- viability at 2 µM (A-375 [4]): 73.7%
- Activity [5]: Not Active
- Activity (A-375 [6]): 10.1%
- Activity (A-375 [7]): 8.05%
- Activity (A-375 [8]): 0.652%
- IC50 (HCT-116): 18.7 µM
- IC50 (HT-29): 4.41 µM
- IC50 (A-375 [2]): 1.97 µM
- inhibition [9]: Dose-dependent effect
- IC50 [3]: 0.18 µM
- inhibition [10]: Dose-dependent effect
- Activity (A-375 [11]): 16.1%
- Activity (A-375 [12]): 12.2%
- Activity [13]: Not Active
- inhibition [14]: Active
- Activity (A-375 [15]): 1.05%
- viability at 1 µM (A-375 [16]): 80.3%
- inhibition [17]: Active
- Activity (A-375 [18]): Dose-dependent effect
- Activity (A-375 [19]): Non-Toxic
- Activity (A-375 [20]): 14.6%
- Activity (A-375 [21]): Non-Toxic
- Activity (A-375 [22]): 1.56%
- viability at 4 µM (A-375 [23]): 71%
- Activity (A-375 [24]): 10.7%

SMILES: O=C(Nc1cccc(C(=O)Nc2ccc3[nH]ncc3c2)c1)c1ccc(Oc2ccccc2)cc1
- IC50 [1]: 29.6 µM
- IC50 (HCT-116): 37.4 µM
- IC50 (HT-29): 18.5 µM
- IC50 (A-375 [2]): 9.45 µM
- IC50 [3]: 5.27 µM

SMILES: O=C(Nc1cccc(C(=O)Nc2ccc3[nH]ccc3c2)c1)c1ccc(Oc2ccccc2)cc1
- IC50 [1]: 21.6 µM
- IC50 (HCT-116): 35.2 µM
- IC50 (HT-29): 21.1 µM
- IC50 (A-375 [2]): 10.5 µM
- IC50 [3]: 5.72 µM

SMILES: CC(C)(C)c1ccc(C(=O)Nc2cccc(C(=O)Nc3ccc4[nH]ncc4c3)c2)cc1
- IC50 [1]: 18.4 µM
- IC50 (HCT-116): 26.2 µM
- IC50 (HT-29): 10.9 µM
- IC50 (A-375 [2]): 2.85 µM
- IC50 [3]: 0.75 µM
